Assay outcomes deposited in PubChem BioAssay by several laboratories.
14-3-3 Bad inh: disrupts binding of bovine 14-3-3 zeta to phospho-Bad peptide | 220,000 compounds, 0.71% hits | inhibition, % at 21.7 µM | TR-FRET 14-3-3zeta/Dy647-pBad peptide displacement, 1 h | AID 781;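 active = inhibition above about 70%, limit read from the data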;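 note: 0% = full 14-3-3 plus peptide FRET controls and 100% = background without 14-3-3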
Hck Nef HTS: blocks Nef-activated human Hck kinase; Recombinant Hck-YEEI plus Nef, Z-Lyte FRET kinase assay; 220,000 compounds, 0.68% hits; inhibition, % at 20 µM;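 active = Hck-Nef kinase inhibition above about 50%, limit read from the data; inactive = inhibition below that limit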;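 note: 0% = DMSO with Hck plus Nef and 100% = Hck alone without Nef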
Runt-SMMHC FRET: inhibitors of human RUNX1 Runt domain binding to CBFb-SMMHC. Q01196+Q13951. Cerulean-Runt/Venus-CBFb-SMMHC FRET ratio 530/480, 1 h. inhibition, % at 20 µM. 220,000 compounds, 0.74% hits;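 active = mean inhibition across duplicate retests at 20 µM reaching about 50%, limit read from the data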;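 note: 0% = DMSO wells and 100% = wells with excess untagged CBFb-SMMHC; inhibitors lower the FRET ratio by blocking Runt binding to CBFb-SMMHC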
Target sequence (Q01196 whole entry, looked up, the tested form may be a part): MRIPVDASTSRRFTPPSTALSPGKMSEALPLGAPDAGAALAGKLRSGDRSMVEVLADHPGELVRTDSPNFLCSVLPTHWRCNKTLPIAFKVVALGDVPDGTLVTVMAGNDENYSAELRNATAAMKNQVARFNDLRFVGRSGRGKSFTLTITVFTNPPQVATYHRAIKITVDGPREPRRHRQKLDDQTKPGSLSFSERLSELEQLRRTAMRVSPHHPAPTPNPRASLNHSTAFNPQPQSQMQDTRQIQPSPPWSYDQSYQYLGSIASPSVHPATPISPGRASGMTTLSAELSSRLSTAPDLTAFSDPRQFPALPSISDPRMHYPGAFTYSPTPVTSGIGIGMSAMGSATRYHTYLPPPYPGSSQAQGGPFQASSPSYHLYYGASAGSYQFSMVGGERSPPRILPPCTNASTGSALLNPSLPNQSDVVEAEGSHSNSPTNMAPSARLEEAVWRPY
Target sequence (Q13951 whole entry, looked up, the tested form may be a part): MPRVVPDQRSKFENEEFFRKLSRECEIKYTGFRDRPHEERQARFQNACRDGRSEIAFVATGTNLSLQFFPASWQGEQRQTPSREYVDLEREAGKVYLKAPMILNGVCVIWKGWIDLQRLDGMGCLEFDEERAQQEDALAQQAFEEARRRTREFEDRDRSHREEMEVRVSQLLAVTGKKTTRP
Runt-CBFb FRET: inhibitors of human RUNX1 Runt domain binding to CBFb | Q01196+Q13951 | Cerulean-Runt/Venus-CBFb FRET ratio 530/480, 1 h | inhibition, % at 20 µM | 220,000 compounds, 0.46% hits | AID 1496;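 active = inhibition over about 50% at 20 µM in the single-dose screen, limit read from the data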;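 note: 0% = DMSO wells and 100% = excess unlabeled CBFb competitor control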
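Reagent – Venus-CBFb binding partner, 100 nM · Assay system – Cerulean-tagged RUNX1 Runt domain (FRET donor) fusion protein · Input – 100 nM per protein · Incubation – two 1 h room-temperature incubations shielded from light · Measured by – FRET fluorescence · Medium – Tris buffer pH 7.5 with salts and BSA · Benchmarks – unlabeled CBFb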
Tb hexokinase: T. brucei hexokinase 1 inhibition; recombinant TbHK1, G6PDH-coupled NADH A340; inhibition, % at 10 µM; 220,000 compounds, 0.11% hits; AID 1430;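 active = inhibition of 50% or more in the single-dose primary screen; inactive = inhibition below 50%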
RanGTP-Imp inh: disruptors of Ran-importin-beta complex formation – biochemical, FRET, CFP-Ran, YFP-importin-beta, homogeneous, primary screen; cell-free CFP-Ran/YFP-importin-beta FRET ratio; 300,000 compounds, 1.1% hits; inhibition, % (no concentration beside the values); AID 2216;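 active = more than half of the replicate wells show a fall in the fluorescence ratio signal beyond about 16%, limit read from the data, passing the limit was not always enough; inconclusive = exactly half of the replicate wells pass the set limit; inactive = fewer than half of replicates pass the limit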;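 note: 0% = DMSO wells and 100% = Ran loaded with GDP instead of GTP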
Numbers without * were called inactive; ? = inconclusive; nt = no result shown; [ ] = dose if it differs, or a comment. Shown are actives, neighbours in structure and some others; about 2.2% of the full set was active somewhere.

SMILES	14-3-3 Bad inh	Hck Nef HTS	Runt-SMMHC FRET	Runt-CBFb FRET	Tb hexokinase	RanGTP-Imp inh
Cc1cc(C)c2c(n1)nn1c(NCCN3CCOCC3)cc(C)nc21	13.6	32.5	38.5	7.1	-12.6	35.5*
O=C(CCc1nc2sc3c(c2c(=O)[nH]1)CCCC3)N1CCN(c2ccccc2)CC1	nt	nt	nt	nt	nt	2.4
Cn1c(-c2cc3ccccc3oc2=O)nc2ccccc21	-2.2	-2.7	0.6	-0.3	-38.0	-1.9
CC1=NN(C(C#N)c2c(C)nn(Cc3ccccc3)c2C)C(C)(C)C1 (stereo not given)	-3.6	-8.1	0.1	-0.2	3.1	nt
COc1ccc(CCNC2=C(Cl)C(=O)N(CCc3ccccc3)C2=O)cc1OC	-7.3	0.8	55.0*	-2.2	-3.0	-1.4
Fc1ccccc1COc1ccc2ccccc2c1CNc1nn[nH]n1	-15.6	13.4	-1.9	-2.0	3.2	4.4
Cc1cc(=O)oc2c3c(ccc12)OC/C3=N/N	-4.4	16.1	-2.3	3.1	-10.5	-0.3
O=C(Cn1nc(-c2ccc3c(c2)OCCO3)ccc1=O)Nc1cccc(NC(=O)c2ccccn2)c1	41.1	39.7	-15.8	-7.8	5.2	0.1
COc1ccc(-n2c(O)c(C=Nc3ccccc3)c3ccccc3c2=O)cc1	64.1	20.1	90.0*	7.2	1.4	?
CCOC(=O)c1ccc(Nc2ncnc3nc[nH]c23)cc1	-6.9	6.1	2.0	-1.5	-21.9	-2.1
O=c1oc2ccccc2cc1-c1csc(Nc2nc3ccc(F)cc3s2)n1	82.5*[fluorescence artefact?]	20.7	-146.0	1.6	-0.2	2.1
O=C(Cc1nc2ccccc2[nH]1)NCc1ccco1	6.9	0.0	9.8	12.2	2.2	35.0*
COc1ccc(OC)c2c(C)cc(N3CCCN(C)CC3)nc12	2.1	-13.3	-1.7	0.2	-4.7	1.5
COc1ccccc1OCC(=O)N/N=C/c1cccc2cccnc12	nt	nt	nt	nt	nt	-0.3
O=S(=O)(O)c1nc2ccccc2n1Cc1ccccc1	70.6*	-0.4	0.4	-0.1	2.7	-1.0
O=C(Nc1ccc(OC(F)F)cc1)c1cc[n+]([O-])cc1	nt	nt	nt	nt	nt	-1.9
N=c1c(C(=O)NC2CCCCC2)cc2c(=O)n3ccccc3nc2n1CCc1ccccc1	nt	nt	nt	nt	nt	160.7*
CC1(C)OC(=O)C(=Cc2ccc(-c3ccc(S(N)(=O)=O)cc3)o2)C(=O)O1	-27.2	58.0*	17.7	8.1	-12.0	-2.2
CN(Cc1ccccc1F)C(=O)c1sccc1-c1ccccc1	nt	nt	nt	nt	nt	0.0
CCOC(=O)c1c(N)sc2c1CCN(CCc1ccccc1)C2	nt	nt	nt	nt	nt	72.4*
Cc1ccc(NC2c3ncccc3C(=O)N2Cc2cccs2)cc1 (stereo not given)	77.2*	-1.0	-19.3	-4.0	2.8	-8.6
CCOC(=O)c1c[nH]c2nc(C)ccc2c1=O	10.0	9.9	30.0	7.1	-4.6	24.0*
N=c1oc2cc(O)ccc2cc1C(=O)Nc1ccc(Cl)cc1	nt	nt	nt	nt	nt	170.4*
Cn1c(SCC(=O)NCc2ccc3c(c2)OCO3)nc2scc(-c3cccs3)c2c1=O	-9.2	3.6	-0.4	1.9	3.2	-0.5
CN(CC(=O)Nc1cccc(F)c1)C(=O)c1ccncc1	nt	nt	nt	nt	nt	-0.3
SMILES	14-3-3 Bad inh	Hck Nef HTS	Runt-SMMHC FRET	Runt-CBFb FRET	Tb hexokinase	RanGTP-Imp inh
CC(C)CCn1c(S(=O)(=O)O)nc2ccccc21	75.4*	0.7	1.9	-0.7	4.8	2.7
Cn1c(=O)nc2n(Cc3ccccc3)c3cccc(Cl)c3cc-2c1=O	6.7	2.7	59.6*	95.0*	-9.5	64.2*
COc1ccc(-c2cc(C(=O)NCC3CCCO3)c3cc(C)ccc3n2)cc1 (stereo not given)	76.6*	2.3	2.3	-2.9	-16.8	-1.2
CCOC(=O)C1CCN(C(=O)Nc2ccc3nc(-c4ccco4)c(-c4ccco4)nc3c2)CC1	31.6	27.8	-219.0	-44.4	0.0	74.9*
COc1ccc(CN2C(=O)c3cccnc3C2Nc2ccc(C)cc2)cc1 (stereo not given)	28.2	-5.5	-10.9	0.6	-3.6	1.7
N=c1c(C(=O)NC2CCCCC2)cc2c(=O)n3ccccc3nc2n1Cc1ccco1	nt	nt	nt	nt	nt	64.6*
Cc1cc(C(=O)O)ccc1-c1ccc(/C=C2\NC(=O)N(Cc3ccc(F)cc3)C2=O)o1	28.0	46.7	80.3*	115.9*	-12.3	64.9*
O=C(CN1C(=O)NC2(CCSC2)C1=O)NCc1ccccc1 (stereo not given)	-8.9	22.1	-0.2	-0.1	3.6	-0.5
